Test system: Fibroblast
Assay: Multiplex assay against human fibroblast
Assay type: toxicity, cell-based
Outline: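 Live cells were stained at seeding with Hoechst33342, BioTracker Green Microtubule Cytoskeleton Dye, MitoTracker Red and Annexin V Alexa Fluor 680. Following compound addition, they were imaged on a CQ1 microscope at 37°C and 5% CO2 and gated by CellPathfinder machine learning into Hoechst high-intensity objects or normal cells, with normal cells split into healthy, pyknosed or fragmented nuclei and pyknosed cells into mitotic or apoptotic. Tubulin, mitochondrial-mass and membrane-permeability phenotypes are per cents of healthy-nucleus cells.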

[1] = 12 h, 1 µM, compound concentration 1 uM, replicate 1
[2] = 12 h, 1 µM, compound concentration 1 uM, replicate 2
[3] = 12 h, 10 µM, compound concentration 10 uM, replicate 1
[4] = 12 h, 10 µM, compound concentration 10 uM, replicate 2
[5] = 24 h, 1 µM, compound concentration 1 uM, replicate 1
[6] = 24 h, 1 µM, compound concentration 1 uM, replicate 2
[7] = 24 h, 10 µM, compound concentration 10 uM, replicate 1
[8] = 24 h, 10 µM, compound concentration 10 uM, replicate 2
[9] = 48 h, 1 µM, compound concentration 1 uM, replicate 1
[10] = 48 h, 1 µM, compound concentration 1 uM, replicate 2
[11] = 48 h, 10 µM, compound concentration 10 uM, replicate 1
[12] = 48 h, 10 µM, compound concentration 10 uM, replicate 2

CN1CCC(C(=O)c2cccc(NC(=O)c3c(F)cc(F)cc3F)n2)CC1
Population Apoptotic (%) [1]: 28% | Population Fragmented Nuclei (%) [1]: 16% | Population Healthy Nuclei (%) [1]: 64% | Population Hoechst High Intensity Objects (%) [1]: 3% | Population Membrane Permeable-Phenotype (%) [1]: 1% | Population Mitochondria Different-Phenotype (%) [1]: 4% | Population Mitotic Cells (%) [1]: 71% | Population Normal (%) [1]: 96% | Population Pyknosed Nuclei (%) [1]: 18% | Population Tubulin-Different-Phenotype (%) [1]: 28% | Total Cell Count [1]: 153 | Population Apoptotic (%) [2]: 40% | Population Fragmented Nuclei (%) [2]: 28% | Population Healthy Nuclei (%) [2]: 53% | Population Hoechst High Intensity Objects (%) [2]: 2% | Population Membrane Permeable-Phenotype (%) [2]: 5% | Population Mitochondria Different-Phenotype (%) [2]: 10% | Population Mitotic Cells (%) [2]: 60% | Population Normal (%) [2]: 97% | Population Tubulin-Different-Phenotype (%) [2]: 43% | Total Cell Count [2]: 142 | Population Apoptotic (%) [3]: 32% | Population Fragmented Nuclei (%) [3]: 12% | Population Healthy Nuclei (%) [3]: 74% | Population Hoechst High Intensity Objects (%) [3]: 4% | Population Membrane Permeable-Phenotype (%) [3]: 1% | Population Mitochondria Different-Phenotype (%) [3]: 7% | Population Mitotic Cells (%) [3]: 67% | Population Normal (%) [3]: 95% | Population Pyknosed Nuclei (%) [3]: 13% | Population Tubulin-Different-Phenotype (%) [3]: 42% | Total Cell Count [3]: 266 | Population Apoptotic (%) [4]: 36% | Population Fragmented Nuclei (%) [4]: 23% | Population Healthy Nuclei (%) [4]: 54% | Population Membrane Permeable-Phenotype (%) [4]: 6% | Population Mitochondria Different-Phenotype (%) [4]: 6% | Population Mitotic Cells (%) [4]: 63% | Population Pyknosed Nuclei (%) [4]: 22% | Population Tubulin-Different-Phenotype (%) [4]: 63% | Total Cell Count [4]: 142 | Population Apoptotic (%) [5]: 45% | Population Fragmented Nuclei (%) [5]: 12% | Population Healthy Nuclei (%) [5]: 74% | Population Hoechst High Intensity Objects (%) [5]: 1% | Population Membrane Permeable-Phenotype (%) [5]: 0% | Population Mitochondria Different-Phenotype (%) [5]: 2% | Population Mitotic Cells (%) [5]: 55% | Population Normal (%) [5]: 98% | Population Pyknosed Nuclei (%) [5]: 12% | Population Tubulin-Different-Phenotype (%) [5]: 21% | Total Cell Count [5]: 156 | Population Apoptotic (%) [6]: 40% | Population Fragmented Nuclei (%) [6]: 34% | Population Healthy Nuclei (%) [6]: 43% | Population Membrane Permeable-Phenotype (%) [6]: 6% | Population Mitochondria Different-Phenotype (%) [6]: 10% | Population Mitotic Cells (%) [6]: 59% | Population Pyknosed Nuclei (%) [6]: 21% | Population Tubulin-Different-Phenotype (%) [6]: 45% | Total Cell Count [6]: 148 | Population Apoptotic (%) [7]: 54% | Population Fragmented Nuclei (%) [7]: 13% | Population Healthy Nuclei (%) [7]: 71% | Population Hoechst High Intensity Objects (%) [7]: 3% | Population Membrane Permeable-Phenotype (%) [7]: 0% | Population Mitochondria Different-Phenotype (%) [7]: 6% | Population Mitotic Cells (%) [7]: 45% | Population Normal (%) [7]: 96% | Population Pyknosed Nuclei (%) [7]: 14% | Population Tubulin-Different-Phenotype (%) [7]: 37% | Total Cell Count [7]: 258 | Population Apoptotic (%) [8]: 37% | Population Fragmented Nuclei (%) [8]: 30% | Population Healthy Nuclei (%) [8]: 50% | Population Hoechst High Intensity Objects (%) [8]: 2% | Population Membrane Permeable-Phenotype (%) [8]: 5% | Population Mitochondria Different-Phenotype (%) [8]: 8% | Population Mitotic Cells (%) [8]: 62% | Population Normal (%) [8]: 97% | Population Pyknosed Nuclei (%) [8]: 19% | Population Tubulin-Different-Phenotype (%) [8]: 65% | Total Cell Count [8]: 153 | Population Apoptotic (%) [9]: 71% | Population Fragmented Nuclei (%) [9]: 16% | Population Healthy Nuclei (%) [9]: 74% | Population Hoechst High Intensity Objects (%) [9]: 3% | Population Membrane Permeable-Phenotype (%) [9]: 0% | Population Mitochondria Different-Phenotype (%) [9]: 1% | Population Mitotic Cells (%) [9]: 28% | Population Normal (%) [9]: 96% | Population Pyknosed Nuclei (%) [9]: 8% | Population Tubulin-Different-Phenotype (%) [9]: 25% | Total Cell Count [9]: 164 | Population Apoptotic (%) [10]: 56% | Population Fragmented Nuclei (%) [10]: 42% | Population Healthy Nuclei (%) [10]: 46% | Population Hoechst High Intensity Objects (%) [10]: 2% | Population Membrane Permeable-Phenotype (%) [10]: 5% | Population Mitochondria Different-Phenotype (%) [10]: 5% | Population Mitotic Cells (%) [10]: 43% | Population Normal (%) [10]: 97% | Population Pyknosed Nuclei (%) [10]: 10% | Population Tubulin-Different-Phenotype (%) [10]: 67% | Total Cell Count [10]: 156 | Population Apoptotic (%) [11]: 71% | Population Fragmented Nuclei (%) [11]: 17% | Population Healthy Nuclei (%) [11]: 71% | Population Hoechst High Intensity Objects (%) [11]: 5% | Population Membrane Permeable-Phenotype (%) [11]: 0% | Population Mitochondria Different-Phenotype (%) [11]: 7% | Population Mitotic Cells (%) [11]: 28% | Population Normal (%) [11]: 94% | Population Pyknosed Nuclei (%) [11]: 10% | Population Tubulin-Different-Phenotype (%) [11]: 40% | Total Cell Count [11]: 272 | Population Apoptotic (%) [12]: 54% | Population Fragmented Nuclei (%) [12]: 36% | Population Healthy Nuclei (%) [12]: 55% | Population Hoechst High Intensity Objects (%) [12]: 3% | Population Membrane Permeable-Phenotype (%) [12]: 3% | Population Mitochondria Different-Phenotype (%) [12]: 3% | Population Mitotic Cells (%) [12]: 45% | Population Normal (%) [12]: 96% | Population Pyknosed Nuclei (%) [12]: 7% | Population Tubulin-Different-Phenotype (%) [12]: 69% | Total Cell Count [12]: 152

Cc1cc(=O)n(C)c2cc(N3C(=O)CC[C@H](NS(=O)(=O)CC(C)C)[C@H]3c3ccc(Cl)cc3)ccc12
Population Apoptotic (%) [1]: 31% | Population Fragmented Nuclei (%) [1]: 16% | Population Healthy Nuclei (%) [1]: 56% | Population Hoechst High Intensity Objects (%) [1]: 2% | Population Membrane Permeable-Phenotype (%) [1]: 0% | Population Mitochondria Different-Phenotype (%) [1]: 4% | Population Mitotic Cells (%) [1]: 68% | Population Normal (%) [1]: 97% | Population Pyknosed Nuclei (%) [1]: 26% | Population Tubulin-Different-Phenotype (%) [1]: 34% | Total Cell Count [1]: 135 | Population Apoptotic (%) [2]: 38% | Population Fragmented Nuclei (%) [2]: 20% | Population Healthy Nuclei (%) [2]: 38% | Population Hoechst High Intensity Objects (%) [2]: 10% | Population Membrane Permeable-Phenotype (%) [2]: 8% | Population Mitotic Cells (%) [2]: 62% | Population Normal (%) [2]: 89% | Population Pyknosed Nuclei (%) [2]: 40% | Population Tubulin-Different-Phenotype (%) [2]: 61% | Total Cell Count [2]: 137 | Population Apoptotic (%) [3]: 41% | Population Fragmented Nuclei (%) [3]: 11% | Population Healthy Nuclei (%) [3]: 40% | Population Hoechst High Intensity Objects (%) [3]: 3% | Population Membrane Permeable-Phenotype (%) [3]: 1% | Population Mitochondria Different-Phenotype (%) [3]: 8% | Population Mitotic Cells (%) [3]: 58% | Population Normal (%) [3]: 96% | Population Pyknosed Nuclei (%) [3]: 48% | Population Tubulin-Different-Phenotype (%) [3]: 86% | Total Cell Count [3]: 149 | Population Apoptotic (%) [4]: 18% | Population Fragmented Nuclei (%) [4]: 26% | Population Healthy Nuclei (%) [4]: 31% | Population Hoechst High Intensity Objects (%) [4]: 11% | Population Membrane Permeable-Phenotype (%) [4]: 8% | Population Mitotic Cells (%) [4]: 82% | Population Normal (%) [4]: 88% | Population Pyknosed Nuclei (%) [4]: 42% | Population Tubulin-Different-Phenotype (%) [4]: 94% | Total Cell Count [4]: 133 | Population Apoptotic (%) [5]: 34% | Population Fragmented Nuclei (%) [5]: 18% | Population Healthy Nuclei (%) [5]: 62% | Population Hoechst High Intensity Objects (%) [5]: 2% | Population Membrane Permeable-Phenotype (%) [5]: 1% | Population Mitochondria Different-Phenotype (%) [5]: 4% | Population Mitotic Cells (%) [5]: 65% | Population Normal (%) [5]: 97% | Population Pyknosed Nuclei (%) [5]: 18% | Population Tubulin-Different-Phenotype (%) [5]: 24% | Total Cell Count [5]: 140 | Population Apoptotic (%) [6]: 50% | Population Fragmented Nuclei (%) [6]: 26% | Population Healthy Nuclei (%) [6]: 44% | Population Hoechst High Intensity Objects (%) [6]: 10% | Population Membrane Permeable-Phenotype (%) [6]: 13% | Population Mitochondria Different-Phenotype (%) [6]: 5% | Population Mitotic Cells (%) [6]: 50% | Population Normal (%) [6]: 89% | Population Pyknosed Nuclei (%) [6]: 29% | Population Tubulin-Different-Phenotype (%) [6]: 70% | Total Cell Count [6]: 128 | Population Apoptotic (%) [7]: 43% | Population Fragmented Nuclei (%) [7]: 14% | Population Healthy Nuclei (%) [7]: 46% | Population Hoechst High Intensity Objects (%) [7]: 10% | Population Membrane Permeable-Phenotype (%) [7]: 0% | Population Mitochondria Different-Phenotype (%) [7]: 19% | Population Mitotic Cells (%) [7]: 56% | Population Normal (%) [7]: 90% | Population Pyknosed Nuclei (%) [7]: 39% | Population Tubulin-Different-Phenotype (%) [7]: 88% | Total Cell Count [7]: 150 | Population Apoptotic (%) [8]: 42% | Population Fragmented Nuclei (%) [8]: 28% | Population Healthy Nuclei (%) [8]: 26% | Population Hoechst High Intensity Objects (%) [8]: 8% | Population Membrane Permeable-Phenotype (%) [8]: 17% | Population Mitochondria Different-Phenotype (%) [8]: 8% | Population Mitotic Cells (%) [8]: 57% | Population Normal (%) [8]: 91% | Population Pyknosed Nuclei (%) [8]: 45% | Population Tubulin-Different-Phenotype (%) [8]: 85% | Total Cell Count [8]: 143 | Population Apoptotic (%) [9]: 48% | Population Fragmented Nuclei (%) [9]: 27% | Population Healthy Nuclei (%) [9]: 54% | Population Hoechst High Intensity Objects (%) [9]: 2% | Population Membrane Permeable-Phenotype (%) [9]: 1% | Population Mitochondria Different-Phenotype (%) [9]: 2% | Population Mitotic Cells (%) [9]: 52% | Population Normal (%) [9]: 97% | Population Pyknosed Nuclei (%) [9]: 18% | Population Tubulin-Different-Phenotype (%) [9]: 27% | Total Cell Count [9]: 141 | Population Apoptotic (%) [10]: 46% | Population Fragmented Nuclei (%) [10]: 35% | Population Hoechst High Intensity Objects (%) [10]: 7% | Population Membrane Permeable-Phenotype (%) [10]: 8% | Population Mitochondria Different-Phenotype (%) [10]: 8% | Population Mitotic Cells (%) [10]: 53% | Population Normal (%) [10]: 92% | Population Pyknosed Nuclei (%) [10]: 9% | Population Tubulin-Different-Phenotype (%) [10]: 73% | Total Cell Count [10]: 142 | Population Apoptotic (%) [11]: 61% | Population Fragmented Nuclei (%) [11]: 23% | Population Healthy Nuclei (%) [11]: 38% | Population Hoechst High Intensity Objects (%) [11]: 15% | Population Membrane Permeable-Phenotype (%) [11]: 0% | Population Mitochondria Different-Phenotype (%) [11]: 24% | Population Mitotic Cells (%) [11]: 38% | Population Normal (%) [11]: 84% | Population Pyknosed Nuclei (%) [11]: 37% | Population Tubulin-Different-Phenotype (%) [11]: 92% | Total Cell Count [11]: 153 | Population Apoptotic (%) [12]: 54% | Population Fragmented Nuclei (%) [12]: 34% | Population Healthy Nuclei (%) [12]: 37% | Population Hoechst High Intensity Objects (%) [12]: 10% | Population Membrane Permeable-Phenotype (%) [12]: 25% | Population Mitochondria Different-Phenotype (%) [12]: 8% | Population Mitotic Cells (%) [12]: 45% | Population Normal (%) [12]: 89% | Population Pyknosed Nuclei (%) [12]: 27% | Population Tubulin-Different-Phenotype (%) [12]: 87% | Total Cell Count [12]: 141

— ChEMBL document CHEMBL5058577, “EUbOPEN Chemogenomics Library 2 (Multiplex)” (2022)
